Measured values collected from several papers.
Compare with care: the assays were run in different laboratories. pEC50, pIC50: −log10 of the molar value.
Organism: Leishmania donovani
Read-out: parasite growth

COc1ccccc1-c1n[nH]c2nc(NC3CCN(C(=O)Cc4ccc(OCCOCCN)cc4)CC3)ncc12  pEC50 (amastigote): 5.70
N=C(N)c1ccc(OCCCCCOc2ccc(C(=N)N)cc2)cc1  IC90 (resazurin; 72 h, promastigote): 8.77 µg/mL
Fc1cccc(Nc2nc(-c3ccccn3)nc3ccccc23)c1  pIC50 (imaging; THP-1; intracellular, amastigote): 6.10
C[C@@H]1[C@H](O)[C@@H](C)/C=C/C=C/C=C/C=C/C=C/C=C/C=C/[C@H](O[C@@H]2O[C@H](C)[C@@H](O)[C@H](N)[C@@H]2O)C[C@@H]2O[C@](O)(C[C@@H](O)C[C@@H](O)[C@H](O)CC[C@@H](O)C[C@@H](O)CC(=O)O[C@H]1C)C[C@H](O)[C@H]2C(=O)O  pIC50 (promastigote): 6.87
CCCCCCCCCCCCCCCCOP(=O)([O-])OCC[N+](C)(C)C  inhibition (resazurin; 50 µM, 72 h, promastigote): 100%
c1ccc(CNc2nc(-c3ccccn3)nc3ccccc23)cc1  pIC50 (imaging; THP-1; intracellular, amastigote): 5.96
COc1ccccc1-c1n[nH]c2nc(NC3CCN(C(=O)Cc4ccc(OCCOCCNC(=O)OC(C)(C)C)cc4)CC3)ncc12  pEC50 (THP-1; intracellular, amastigote): 5.35
C[C@@H]1[C@H](O)[C@@H](C)/C=C/C=C/C=C/C=C/C=C/C=C/C=C/[C@H](O[C@@H]2O[C@H](C)[C@@H](O)[C@H](N)[C@@H]2O)C[C@@H]2O[C@](O)(C[C@@H](O)C[C@@H](O)[C@H](O)CC[C@@H](O)C[C@@H](O)CC(=O)O[C@H]1C)C[C@H](O)[C@H]2C(=O)O  IC90 (MTT; 48 h, promastigote): 5.4 µM
N=C(N)c1ccc(OCCCCCOc2ccc(C(=N)N)cc2)cc1  IC50 (resazurin; promastigote): 1 µg/mL
CCCCCCCC/C=C\CCCCCCCCCCCCOP(=O)([O-])OCC[N+](C)(C)C  inhibition (resazurin; 25 µM, 72 h, promastigote): 106%
COc1cc(NC(C)CCCNC(=S)NCCCC(C)Nc2cc(OC)cc3cccnc23)c2ncccc2c1.Cl.Cl (stereo not drawn)  IC90 (resazurin; promastigote): 20 to 31 µg/mL
COc1ccccc1-c1n[nH]c2nc(N[C@H]3CC[C@H](NS(=O)(=O)CCCOCCOCCN)CC3)ncc12  pEC50 (THP-1; intracellular, amastigote): 4.61
